Laboratory results as given in ChEMBL document CHEMBL1667803, “Inhibitory effects of ethacrynic acid analogues lacking the α,β-unsaturated carbonyl unit and para-acylated phenols on human cancer cells” (2011).
Activity calls are given as the source filed them. No cut-off for these calls is given here.

Tests used:
Assay type in all cases: functional
[1] = organism: Homo sapiens; test: (§1) Inhibition of migration of human Hs578Ts(i)8 cells at 100 uM after 24 hrs
Procedure, shortened: (§2)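 Wound-healing migration assay. Confluent monolayers were washed twice with PBS and scratched to leave a gap of about 1500 µm, then imaged. Fresh medium was added with or without compound, at concentrations set from the 24 h MTT assay. The wound was imaged again after 24 h. Migration was quantified against the earlier images as migratory velocity (µm/h).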

[2] = […] human Hs578Ts(i)8 cells assessed as reduction in cell viability after 24 hrs
Procedure, shortened: (§3)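 MTT viability assay. Cells seeded at 1.5×10^4 per well in medium with 5% FBS and penicillin/streptomycin, then grown 24 h at 37 °C in 5% CO2. Treated 24 h at 1, 5, 10, 20, 40, 60, 80 and 100 μM. Half the medium was removed before adding MTT, and optical density was read. Three independent experiments were run per concentration. OD80/IC20 (20% inhibition) was read from the graphs.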

[3] = system: LNCaP C4-2B; test: […] human C4-2B cells assessed as reduction in cell viability after 24 hrs; procedure, shortened: as §3
[4] = system: LNCaP C4-2B; test: Inhibition of migration of human C4-2B cells at 100 uM after 24 hrs; procedure, shortened: as §2
[5] = as §1; procedure, shortened: as §2

| Compound | inhibition [1] | IC20 [2] [µM] | IC20 [3] [µM] | inhibition [4] | inhibition at 100 µM [5] [%] | inhibition at 100 µM [4] [%] |
| --- | --- | --- | --- | --- | --- | --- |
| CCOC(=O)COc1ccc(C(=O)CC)c(C)c1C | inactive | > 100 | > 100 | inactive | – | – |
| CCC(=O)c1ccc(O)cc1 [PAROXYPROPIONE] | – | > 100 | > 100 | – | 28 | 25 |
| CCC(=O)c1ccc(O)cc1C | – | > 100 | > 100 | – | 86 | 65 |
| CCC(=O)c1ccc(O)c(C)c1C | – | > 100 | > 100 | inactive | 17 | – |
| CCC(=O)c1ccc(OCC(=O)O)c(C)c1C | inactive | > 100 | > 100 | inactive | – | – |
| CCCC(=O)c1ccc(OCC(=O)O)c(C)c1C | inactive | > 100 | > 100 | inactive | – | – |
| CCCC(=O)c1ccc(OCC(=O)OCC)c(C)c1C | inactive | > 100 | 50 | inactive | – | – |
| CCOC(=O)COc1ccc(C(=O)CC)c(C)c1 | – | > 100 | > 100 | – | 19 | 23 |
| C=C(CC)C(=O)c1ccc(OCC(=O)O)c(Cl)c1Cl [ETHACRYNIC ACID] | inactive | 80 | 10 | inactive | – | – |
